{"source": "paper PMC3387347", "about": "(Investigational new drugs, 2012)", "key": {"[1]": {"test_system": "Pgp", "details": "cited from earlier work"}, "[2]": {"details": "mice; cited from earlier work"}, "[3]": {"assay": "In vivo cassette dosing pharmacokinetic study in normal mice", "design": "species or system mouse", "details": "for AUCb: normal brain; for Kp / clearance / Vd: male, ICR, mouse, 5 mg/kg, normal mice; for Kp: brain, intravenous, Pb (brain partition coefficient, AUCb/AUCp); for clearance / Vd: plasma, iv; for clearance: CL (total systemic clearance); for Vd: Vd (apparent volume of distribution)", "method_in_brief": "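Adult male ICR mice each received a compound mixture in NMP:PEG300:water (1:4:5 by volume) as an IV bolus into a lateral tail vein. The dose was about 5 mg/kg per compound, with one compound at 1.67 mg/kg. Plasma and brain were collected at various times, stored at −80°C and quantified by LC/MS/MS. AUCb was derived by noncompartmental analysis.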"}, "[4]": {"details": "cassette B, IV approximately 5 mg/kg"}, "[5]": {"details": "cassette C, IV approximately 5 mg/kg"}}, "data": [{"smiles": "COc1cc2ncnc(Nc3ccc(F)c(Cl)c3)c2cc1OCCCN1CCOCC1", "note": "[Gefitinib]", "values": [{"measurement": "concentration reported to inhibit Pgp", "setting": "[1]", "result": 100, "unit": "µM"}, {"measurement": "bound to plasma proteins", "setting": "[2]", "result": 95, "unit": "%"}, {"measurement": "AUCb", "setting": "[3]; cassette A, IV approximately 5 mg/kg (ON271320 1.67 mg/kg)", "result": 1968.6, "unit": "ng·h/g"}, {"measurement": "AUCb", "setting": "[3]; [4]", "result": 2685.2, "unit": "ng·h/g"}, {"measurement": "AUCb", "setting": "[3]; [5]", "result": 3491.2, "unit": "ng·h/g"}, {"measurement": "Kp", "setting": "[3]; [4]", "result": 2.5}, {"measurement": "Kp", "setting": "[3]; [5]", "result": 1.9}, {"measurement": "clearance", "setting": "[3]; [4]", "result": 71.7, "unit": "mL/min/kg"}, {"measurement": "clearance", "setting": "[3]; [5]", "result": 43.3, "unit": "mL/min/kg"}, {"measurement": "Vd", "setting": "[3]; [4]", "result": 9.9, "unit": "L/kg"}, {"measurement": "Vd", "setting": "[3]; [5]", "result": 8.9, "unit": "L/kg"}]}]}
